Source: ChEMBL document CHEMBL2057168, “(1aR,5aR)1a,3,5,5a-Tetrahydro-1H-2,3-diaza-cyclopropa[a]pentalene-4-carboxylic acid (MK-1903): a potent GPR109a agonist that lowers free fatty acids in humans” (J Med Chem, 2012)
Calls of active or inactive are those of the source. No cut-off for these calls is given here.

Experiments:
[1] = Oral bioavailability in rhesus monkey; assay type: ADME, organism-based, Macaca mulatta; conditions: in vivo
[2] = Plasma clearance in rhesus monkey; assay type: ADME, organism-based, Macaca mulatta
[3] = Cmin in human at 50 mg, po BID administered on day 1 followed by 2-day wash out period after which dosing continued up to day 11 measured on day 4 at 12 hrs; assay type: ADME, organism-based; conditions: in vivo, read-out: Cmin
Procedure, shortened: (§1)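 Healthy male volunteers took part in a double-blind, randomized, placebo-controlled dose-escalation study, with cohorts of 8 (6 on drug, 2 on placebo). Each subject got an oral dose on day 1, then a 2-day washout, then dosing on days 4–11. The 200 mg qd group was titrated over days 1–4. Venous plasma was sampled predose and 0.5–12 h postdose on days 1, 4 and 11, and predose on days 5–10 for troughs.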

Rattus norvegicus = assay: Antidyslipedic activity in fasted Sprague-Dawley rat assessed as decrease in free fatty acid level at 0.001 mg/kg, po by NEFA C-free fatty acid assay; assay type: functional, organism-based; parameters: dose 0.001 mg/kg
Procedure, shortened: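 Male Sprague-Dawley rats fasted, compound by oral gavage, serial plasma sampling after dosing for free fatty acids over a time course; vehicle-dosed control group.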

Homo sapiens [4] = assay: Antidyslipidemic activity in human assessed as decrease in free fatty acid level 50 to 150 mg, po BID administered on day 1 followed by 2-days wash out period after which dosing continued up to day 11 measured on day 4 and 11; assay type: functional, organism-based
Procedure, shortened: (§2)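 Healthy male volunteers in a randomized, double-blind, placebo-controlled multiple-dose study, six active and two placebo subjects per cohort. Oral dosing on day 1, two-day washout, then days 4–11, with titration over days 1–4 for the qd arm.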

[5] = Cmax in human at 150 mg, po BID administered on day 1 followed by 2-day wash out period after which dosing continued up to day 11 measured on day 4; assay type: ADME, organism-based; parameters: dose 150 mg, route oral; conditions: in vivo; procedure, shortened: as §1
[6] = Apparent half life in human at 100 mg, po BID administered on day 1 followed by 2-day wash out period after which dosing continued up to day 11 measured on day 11; assay type: ADME, organism-based; conditions: in vivo, read-out: t1/2(app) (converted)
Procedure, shortened: (§3)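 Double-blind, placebo-controlled, randomized dose-escalation study in healthy male volunteers, six cohorts of eight (six active, two placebo). Oral dose on day 1, two-day washout, then dosing days 4–11; the 200 mg qd cohort was titrated over days 1–4. Venous blood taken predose and at 0.5–12 h on days 1, 4 and 11; plasma drug measured. τ 12 h (bid), 24 h (qd), 8 h (tid), 6 h (qid).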

[7] = AUC (0 to 8 hrs) in human at 150 mg, po TID administered on day 1 followed by 2-days wash out period after which dosing continued up to day 11 measured on day 1; assay type: ADME, organism-based; parameters: time < 8 hr, dose 150 mg, route oral; conditions: plasma
Procedure, shortened: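 Healthy male volunteers, double-blind placebo-controlled randomized dose escalation; cohorts of eight (six active, two placebo). Oral dose on day 1, two-day washout, then dosing days 4–11. Venous blood predose and 0.5, 1, 1.5, 2, 4, 6, 8, 10, 12 h postdose on days 1, 4 and 11 for plasma drug; dosing interval (τ) 12 h for BID, 8 h for TID; Ctrough taken at end of interval.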

[8] = Cmax in human at 175 mg, po QID administered on day 1 followed by 2-days wash out period after which dosing continued up to day 11 measured on day 11; assay type: ADME, organism-based; parameters: dose 175 mg, route oral; conditions: in vivo; procedure, shortened: as §1
[9] = AUC (0 to 6 hrs) in human at 175 mg, po QID administered on day 1 followed by 2-days wash out period after which dosing continued up to day 11 measured on day 4; assay type: ADME, organism-based; parameters: time < 6 hr, dose 175 mg, route oral; conditions: plasma; procedure, shortened: as §3
[10] = Apparent half life in human at 50 mg, po BID administered on day 1 followed by 2-day wash out period after which dosing continued up to day 11 measured on day 11; assay type: ADME, organism-based; conditions: in vivo, read-out: t1/2(app) (converted); procedure, shortened: as §3
Homo sapiens [11] = assay: Activation of GPR109a receptor in human assessed as PGD2 metabolite level in urine at 10 to >10 mg, po; assay type: functional, organism-based
[12] = AUC (0 to 12 hrs) in human at 50 mg, po BID administered on day 1 followed by 2-day wash out period after which dosing continued up to day 11 measured on day 1; assay type: ADME, organism-based; parameters: dose 50 mg, time < 12 hr, route oral; conditions: plasma; procedure, shortened: as §3
[13] = Volume of distribution in rhesus monkey; assay type: ADME, organism-based, Macaca mulatta; conditions: in vivo
[14] = Terminal half life in rhesus monkey; assay type: ADME, organism-based, Macaca mulatta; conditions: in vivo, read-out: beta t1/2 (converted)
[15] = Cmax in human at 100 mg, po BID administered on day 1 followed by 2-day wash out period after which dosing continued up to day 11 measured on day 11; assay type: ADME, organism-based; parameters: dose 100 mg, route oral; conditions: in vivo; procedure, shortened: as §3
[16] = AUC (0 to 12 hrs) in human at 150 mg, po BID administered on day 1 followed by 2-day wash out period after which dosing continued up to day 11 measured on day 1; assay type: ADME, organism-based; parameters: dose 150 mg, time < 12 hr, route oral; conditions: plasma; procedure, shortened: as §3
[17] = Cmax in human at 175 mg, po QID administered on day 1 followed by 2-days wash out period after which dosing continued up to day 11 measured on day 1; assay type: ADME, organism-based; parameters: dose 175 mg, route oral; conditions: in vivo; procedure, shortened: as §1
[18] = Cmax in human at 150 mg, po TID administered on day 1 followed by 2-days wash out period after which dosing continued up to day 11 measured on day 4; assay type: ADME, organism-based; parameters: dose 150 mg, route oral; conditions: in vivo; procedure, shortened: as §1
[19] = Tmax in human at titreated po dose administered from day 1 to 4 followed by 200 mg, po QD administered up to day 11 measured on day 11; assay type: ADME, organism-based; conditions: in vivo
Procedure, shortened: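 Double-blind, placebo-controlled, randomized multiple oral dose study in healthy male volunteers (cohorts of eight; six active, two placebo). Dose given on day 1, then a two-day washout, then dosing days 4–11; for the QD arm, subjects were titrated over days 1–4. Venous plasma sampled predose and 0.5, 1, 1.5, 2, 4, 6, 8, 10, 12 h postdose on days 1, 4 and 11. Tmax reported as median (min–max).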

Homo sapiens [20] = assay: Antidyslipedic activity in human assessed as decrease in free fatty acid level at 50 to 200 mg, po administered as a single dose measured up to 8 hrs relative to placebo control; assay type: functional, organism-based
[21] = Drug excretion in human urine assessed as unchanged drug at 50 to 150 mg, po BID in administered on day 1 followed by 2-days wash out period after which dosing continued up to day 11; assay type: ADME, organism-based; conditions: read-out: Ae
[22] = Terminal half life in Sprague-Dawley rat at 2 mg/kg, iv; assay type: ADME, organism-based; parameters: dose 2 mg/kg, route intravenous; conditions: in vivo, read-out: beta t1/2 (converted)
Procedure, shortened: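 Male Sprague-Dawley rats were dosed at 10 mg/kg po or 2 mg/kg iv in 80% PEG400/20% phosphate-buffered saline, fasted overnight before the oral dose. Jugular blood was sampled serially from 0.25 to 21 h over 24 h, and heparinized plasma was prepared. Drug was assayed by HPLC/MS/MS (quantitation range 1–2000 ng/mL).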

[23] = AUC (0 to 6 hrs) in human at 175 mg, po QID administered on day 1 followed by 2-days wash out period after which dosing continued up to day 11 measured on day 1; assay type: ADME, organism-based; parameters: time < 6 hr, dose 175 mg, route oral; conditions: plasma; procedure, shortened: as §3
[24] = Cmin in human at 50 mg, po BID administered on day 1 followed by 2-day wash out period after which dosing continued up to day 11 measured on day 11 at 12 hrs; assay type: ADME, organism-based; conditions: in vivo, read-out: Cmin; procedure, shortened: as §1
Homo sapiens [25] = assay: Antidyslipidemic activity in dyslipidemia patient assessed as decrease in free fatty acid level at 150 mg administered TID during four week study; assay type: functional, organism-based
Homo sapiens [26] = assay: Antidyslipidemic activity in human assessed as decrease in free fatty acid level titreated po dose administered from day 1 to 4 followed by 200 mg, po QD administered up to day 11 measured on day 4 and 11; assay type: functional, organism-based; procedure, shortened: as §2

In the case of `O=C(O)c1n[nH]c2c1C[C@H]1C[C@@H]21`, the bioavailability [1] is reported as 39%, the clearance [2] is reported as 5.1 mL/min/kg and the concentration at 12 h [3] is reported as 0.023 nM. For the same compound, the Activity (Rattus norvegicus) was “inactive”, the Activity (Homo sapiens [4]) was “Active” and the Cmax [5] was 31.7 nM. The half-life [6] was 2.2 h, the AUC at 8 h [7] was 0.102 µM·h and the Cmax [8] was 56 nM. The AUC at 6 h [9] was 0.113 µM·h, the half-life [10] was 1.9 h and the Activity (Homo sapiens [11]) was “Active”. The AUC at 12 h [12] was 0.0294 µM·h, the Vd [13] was 0.21 L/kg and the half-life [14] was 1.1 h. It also gave a Cmax [15] of 32.5 nM, an AUC at 12 h [16] of 0.0977 µM·h and a Cmax [17] of 52.6 nM. The Cmax [18] was 52.6 nM, the Tmax [19] was 1.25 h and the Activity (Homo sapiens [20]) was “Active”. The dose excreted [21] was 70%, the half-life [22] was 2.4 h and the AUC at 6 h [23] was 0.13 µM·h. For the same compound, the concentration at 12 h [24] was 0.045 nM, the Activity (Homo sapiens [25]) was “Active” and the Activity (Homo sapiens [26]) was “Active”.
